Screening results (PubChem BioAssay)
hK5 inh: inhibitors of human kallikrein 5; Q9Y337; recombinant hK5, fluorogenic AMC substrate cleavage; inhibition, % at 5 µM; actives 0.59% (n = 210,000);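 active = inhibition of 40% or more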;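 note: 0% = enzyme controls without compound and 100% = no-enzyme blanks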
FXIa inh: blocks human coagulation factor XIa protease activity; P03951; purified FXIa, Boc-Glu-Ala-Arg-AMC fluorogenic substrate; inhibition, % at 5 µM; actives 0.14% (n = 220,000); AID 798;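 active = inhibition of at least 40%; inactive = inhibition below 40%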;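 note: fluorescence of freed AMC excited at 355 nm; 0% = enzyme without compound and 100% = no enzyme blank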
PGE2 EP2 inh: EP2 receptor (human) inhibition; C6 glioma cells expressing human EP2, cAMP TR-FRET; cells stimulated with saturating PGE2; inhibition, % at 25 µM; actives 0.52% (n = 260,000); AID 1422; P43116;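 active = percent inhibition above 40 after rounding to a whole number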;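 note: rat C6 glioma host cells with rolipram phosphodiesterase inhibitor present; the protocol text gives 20 µM as final concentration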
Target sequence (P43116 whole entry, looked up): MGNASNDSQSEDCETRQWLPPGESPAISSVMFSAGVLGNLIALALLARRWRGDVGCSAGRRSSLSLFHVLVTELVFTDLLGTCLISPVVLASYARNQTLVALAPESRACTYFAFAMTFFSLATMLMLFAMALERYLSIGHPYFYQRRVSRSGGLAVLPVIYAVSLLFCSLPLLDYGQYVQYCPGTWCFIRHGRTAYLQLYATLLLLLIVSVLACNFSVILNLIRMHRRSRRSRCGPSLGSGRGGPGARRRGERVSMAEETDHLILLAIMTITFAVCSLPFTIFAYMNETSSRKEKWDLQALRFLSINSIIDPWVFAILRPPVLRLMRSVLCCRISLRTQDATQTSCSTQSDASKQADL
FXIIa inh: blocks human coagulation factor XIIa protease activity; purified FXIIa, Boc-QGR-AMC fluorogenic substrate, 2 h; AID 800; P00748; inhibition, % at 5 µM; actives 0.3% (n = 220,000); in the data active = inhibition above about 40%;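 note: 0% = enzyme with no compound and 100% = blank without enzyme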
EP2 mod: modulates human prostaglandin E2 receptor EP2 signaling | P43116 | EP2-expressing cells, cAMP HTRF FRET, PGE2 co-stimulation | induction, % at 25 µM | actives 0.83% (n = 260,000) | AID 940;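 active = compounds whose cAMP rise, as percent of the full-agonist control response, exceeds 60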;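 note: rat C6 glioma line stably carrying human EP2 under a CMV promoter; the protocol text gives 20 µM as final concentration; 100% = response of wells given 1 µM PGE2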
thrombin 1536: inhibitors of human thrombin | alpha-thrombin, Boc-VPR-AMC fluorogenic substrate cleavage | inhibition, % at 5 µM | P00734 | actives 0.26% (n = 220,000) | AID 1046;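 active = inhibition at or above 40%; inactive = inhibition below 40%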;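 note: 0% = enzyme with no compound and 100% = wells without enzyme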
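Material: human alpha-thrombin protein; Also added: Boc-VPR-AMC substrate, 15 µM final; Timing: enzyme reaction carried out at room temperature; Signal: fluorescence, ex 355 nm, em 460 nm; Measure: % inhibition of thrombin; Controls: enzyme without compound as high, wells lacking enzyme as low.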
Active calls of the source: *; . = not tested or not shown; ! = a repeat was not active. Only some compounds are listed: those with a hit (about 2.1% of all), similar ones and a draw of the others.

SMILES	hK5 inh	FXIa inh	PGE2 EP2 inh	FXIIa inh	EP2 mod	thrombin 1536
Cc1cc(C)c(NC(=O)c2ccoc2C)c(C)c1	61*	5	11	19	5	12
CCC(=O)n1nc(-c2ccc(Cl)cc2)nc1NCc1ccccc1	-9	4	8	14	29	71*
COc1ccc(NCc2nnc(SCC(=O)Nc3cccc(Cl)c3)n2C)cc1	.	.	8	.	-27	.
CC1CCN(C(=O)c2cc3nc(-c4ccco4)cc(C(F)(F)F)n3n2)C2CCCCC12 (stereo not given)	.	.	9	.	48	.
COc1ccc(N2C(=O)C(Cl)=C(N3CCCC(C)C3)C2=O)cc1 (stereo not given)	2	44*	10	57*	44	4
OC1(C(O)(c2ccc(-c3ccccc3)cc2)c2ccc(-c3ccccc3)cc2)CCCCC1	.	.	43*	.	25	.
Cc1ccc2[nH]c(=O)c(N3CCOCC3)c(-c3ccccc3)c2c1	47*	12	7	2	47	16
CCc1ccc(N(C(C)=O)c2nc(CCl)cs2)cc1	88*	30	22	24	-11	12
CCn1c(=O)c(C(=O)NCc2ccc(OC)c(OC)c2)c(O)c2ccccc21	-8	-2	10	16	61*!	-3
COc1ccccc1C(=O)N(Cc1ccc2c(c1)OCO2)Cc1cc2c(C)cc(C)cc2[nH]c1=O	.	.	9	.	-9	.
Nc1nc(-c2ccccc2)c(-c2ccccc2)c(-c2nc(N)nc(-c3ccccc3)c2-c2ccccc2)n1	.	.	48*	.	13	.
CNC(=O)C(=O)NCCN1CCOCC1	.	.	30	.	-10	.
Cc1cccc(N=N/C(=C\O)C(=O)c2cccs2)c1	0	-3	7	3	64*	-13
CCC1=NN(C(=O)C(=O)Nc2ccc(OC)cc2)C(O)(C(F)(F)F)C1 (stereo not given)	-33	0	3	22	17	1
COC(=O)c1ccc(-c2ccco2)n1Cc1cc(C)ccc1C	0	16	6	28	62*	5
CC1=CC(C)(C)n2c(O)c(N=NC(N)=S)c3c(C)c(C)cc1c32	2	5	2	14	-10	6
Cc1cc(-c2cncnc2C2CCCN(C(=O)c3cccnc3)C2)on1 (stereo not given)	.	.	.	.	-19	.
CCCc1c(-c2ccc(O)cc2)nn(-c2ccc(O)cc2)c1-c1ccc(O)cc1	1	2	100*	9	-22	1
O=C(Oc1ccc(=O)n(-c2ccccc2)n1)c1ccc(Cl)cc1	-13	51*	3	21	20	5
CC(C)Sc1nc(N2CCCC2)c2c(c1C#N)CC(C)(C)OC2	3	2	16	9	63*	3
Cc1ccc(S(=O)(=O)N2CCN(CC(=O)N/N=C\c3cccnc3)CC2)cc1	41*	11	2	6	14	11
Cc1ccc2cc(CN(Cc3cccs3)C(c3nnnn3C3CCCCC3)C(C)C)c(=O)[nH]c2c1 (stereo not given)	.	.	14	.	39	.
COc1ccc(CSc2n[nH]c(C)n2)cc1[N+](=O)[O-]	48*	-3	6	11	5	24
CC(C)(C)NC(=O)C(c1ccco1)N(Cc1ccc(F)cc1)C(=O)c1snc(C(N)=O)c1N (stereo not given)	-32	-5	7	4	15	-4
CCc1ccc(NC(=O)c2nc3nc(C)cc(C(F)F)n3n2)cc1	.	.	10	.	-22	.
SMILES	hK5 inh	FXIa inh	PGE2 EP2 inh	FXIIa inh	EP2 mod	thrombin 1536
Cc1cccc(NC(=O)C2CCCN(S(=O)(=O)c3ccc(-n4cnnn4)cc3)C2)c1C (stereo not given)	.	.	6	.	-79	.
CCOC(=O)CSc1nnc(-c2cc(OC)c(OC)c(OC)c2)n1-c1ccccc1	.	.	14	.	20	.
CCc1ccc2[nH]c(=O)c(CN(CCN3CCOCC3)Cc3nnnn3C(C)(C)C)cc2c1	.	.	19	.	11	.
O=c1c2sccc2[nH]c(=S)n1-c1ccccc1	24	-2	5	-3	-22	-9
Cc1cc(C(=O)NCC(=O)OCC(=O)N(C2CCCCC2)C2CCCCC2)ccc1[N+](=O)[O-]	-13	-1	4	4	63*	-7
COc1ccc(C)cc1NC(=O)C1CCCN(S(=O)(=O)c2cnc[nH]2)C1 (stereo not given)	7	18	22	16	3	11
CC1(C(=O)NCc2noc(-c3ccccc3)n2)CC(c2ccccc2)=NO1 (stereo not given)	.	.	6	.	-64	.
C[N+](C)(C)CCN[N@+]1(C)CCCc2ccccc21	.	.	40*	.	19	.
